Test results: the RNAGym collection of RNA variant scans (doi:10.1126/science.aae0568)
This sample holds only a part of the variants without activity.

B1: tRNA (parent)
chain: GUUCCGUUGGCGUAAUGGUAACGCGUCUCCCUCCUAAGGAGAAGACUGCGGGUUCGAGUCCCGUACGGAACG

Variants of: B1
Assay: yeast fitness relative to wild type (ratio to wild type); higher = fitter; tRNA-Arg(CCU), competitive growth, 37 C, YPD
Summary of the method: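 A pool of Saccharomyces cerevisiae strains, each with a tRNA-Arg(CCU) gene variant at the native genomic locus, was competed in YPD at 37°C for 24 hours across six parallel replicates. The variants had been chemically synthesised at a 3% per-site mutation rate over 69 sites, and gene amplicons before and after competition were read by 100-nucleotide paired-end sequencing. Darwinian fitness relative to wild type rested on changes in genotype frequencies. Genotypes required ≥ 100 starting reads, and estimates < 0.5 were set to 0.5.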

Variant | yeast fitness
C46G C60U G68C | ≤ 0.5
G48A C61U A70C | 0.989
C46G C49U G68C | 0.653
C46U | 0.986
C46A | 0.999
C46G | 0.99
C46G C61A | 0.678
C46G C61U | 1.05
U47C U59A | 0.961
C46G G50A C62A | 0.603
A45U U54A | 0.702
C46A C60G | 0.684
U47C G68A | 0.876
G48A A69C | 0.96
C46A G58U G68A | 0.932
C46A G50A C60G G63C | ≤ 0.5
C46A U64C | 0.986
U47C C60A C61G A69U | ≤ 0.5
G48A G52A G67A | 0.648
G48A G52A G67C | 0.536
A45U C55U A69G | ≤ 0.5
C46A C55U | 0.758
C46A C55A | 0.562
C46G C55U A57C C61G | ≤ 0.5

Variant | yeast fitness
U47C C55U G68C | 0.517
A45U C61G A65C | ≤ 0.5
G48A C66A G67A | ≤ 0.5
C46A A57G | 0.964
C46A A57U | 0.792
C46A A57C | 0.57
C46U U59A | 0.877
C46U U47C | 0.911
C46U U47G | 0.823
G48A C61A G68U | 0.561
A45U C49U A65U | 0.755
U47G U59A C66A A70C | ≤ 0.5
C46A C60G C62U A69C | ≤ 0.5
C46G U54C | 0.697
U47C A70U | 0.955
U47C A70C | 1.07
C46A G56U A57G | 0.665
A45U G48A C55A | 0.543
G48A C55A C60G | 0.513
G48A A57G | 0.972
U47G C66G | 0.517
U47G C66U | 0.691
U47C G63C C66U | ≤ 0.5
C46U U59G C60A G63C A69U | 0.632

Variant | yeast fitness
C46U C61G A69U | 0.627
U47C G52C | 0.612
G48C A69C | 1.05
U47C U53A | 0.604
C46G G52A C62U | 0.639
U47A A70C | 0.842
C46U C61G | 0.593
U47G G50C | ≤ 0.5
U47A G50C | 0.69
C46A A70C | 1.02
G48A G58C C66U | 0.714
U47A C55G | 0.684
C46U U54C A70U | 0.804
C46A G56A A70G | 1.01
C46A C55G G67U | 0.699
U47A G48C G67C | 0.538
G48A G52C A57C | 0.622
G48A U64C | 0.816
A45U C49G A70C | 0.65
C46U C55U C61G | ≤ 0.5
U47C C61U | 0.888
U47C C66U A70U | 0.548
C46U G56A C61G | ≤ 0.5
G48A C55U C60G | 0.727

Variant | yeast fitness
C46A G58C U59C | 0.545
C46A C55G C66U A69C | ≤ 0.5
G48A G58C | 0.979
G48A G50A A70U | 0.812
U47A G48C G56A | ≤ 0.5
G48A U53C C60A | ≤ 0.5
C46U G63A | 0.769
G48A C55U A65C | 0.627
A45U G63C A65U | 0.727
A45U G63C A65G | 0.647
A45U C60G C66A | ≤ 0.5
A45U G48A | 0.824
G48A C61U | 1.04
G48A C61A | 0.682
C46G C49A A69U | 0.549
A45U C46U A57U | 0.539
C46A A57U G68C | 0.543
C46U G58C | 0.825
C46U G58A | 0.985
U47C U59A G63C | 0.58
U47G A57G | 0.7
U47G A57U | ≤ 0.5
C46U C49A | 0.858
C46U C49U | 0.98

Variant | yeast fitness
U47C C60A | 0.603
G48A U54C | 0.929
C46U G56C | 0.698
C46U G56A | 0.978
A45U C55U | 0.743
U47C G52A C61G | ≤ 0.5
U47C G48C | 0.797
C46U A70U | 1.05
C46U A70G | 1.05
C46A G68C A69G | ≤ 0.5
U47A G68A | 0.621
U47A G68U | 0.775
C46G C49U A69U | 1.04
C46U C55U A69U | 0.76
C46A A57G C61U | 0.704
A45U C46G G52A | 0.578
G48A G51C G67C | ≤ 0.5
U47C C49A | 0.65
U47C C49U | 0.987
A45U G48A C55A A65C | ≤ 0.5
U47G A70C | 0.685
A45U U54A C55G | ≤ 0.5
G48C C49A U53A G56A G58C | 0.611
C46G A65C G67A | 0.732

Variant | yeast fitness
U47A C61U | 0.948
C46G G56A | 1.03
U47A C49G A69U | 0.577
C46G G68U | 0.658
C46G G68C | 0.795
C46G G68A | 0.825
G48A C61A A65C | ≤ 0.5
C46A G58U | 0.907
A45U G51A | 0.919
A45U G51C | 0.538
A45U G48A G56A | 0.975
G48A C66A | 0.929
A45U C46G C60A | 0.557
U47A G56A | 0.964
U47C A57G | 0.921
C46U U47A G68C | 0.558
C46A C66A | 0.688
C46A C66U | 0.985
U47A A57U | 0.655
C46U C49U C66U | 0.806
C46A G56C | 0.642
C46A G56A | 1.01
G48A C55U A69U | 0.522
C46G C49U G67U | 0.671

Variant | yeast fitness
C46A C62A | 0.805
G48A C66G A70G | 0.632
A45U G50C | 0.728
G48A G52C U54C C66U | ≤ 0.5
U47C A57G A69U | 0.569
A45U G50A G68C A69U | ≤ 0.5
G48A G51A U59C | 0.956
U47A G58C | 1.06
C46G U64A | 0.889
U47C G58A | 0.986
C46G A57U C66U | 0.608
A45U U64G | 0.721
C46A G68C | 0.78
C46A G68U | 0.824
U47C C61U A65U C66U | ≤ 0.5
C46G G48A G58C | 1.15
C46A G52A G63C | 0.555
A45U C60U | 0.737
G48A A70G | 1.12
C46U U59C C62G A65U | 0.557
G48A G56C C62U | 0.65
C46G G63C C66A | ≤ 0.5
C46U A65C C66U | 0.721
